ChEMBL document CHEMBL1649441, “Potency and bactericidal activity of iclaprim against recent clinical gram-positive isolates” (2009)
Values after ≈ are worked out from the molar mass of the structure shown.

Columns and labels:
Assay type in all cases: functional
[1] = tested on: Streptococcus sp. 'group B'; assay: Antibacterial activity against Beta-hemolytic Streptococcus group B assessed as inhibition of bacterial growth at 8 ug/ml by CLSI broth microdilution method
Method in brief: (§1)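 Clinical isolates from skin/soft tissue, bloodstream and respiratory specimens were tested by broth microdilution per CLSI M7-A7 and M100-S18, with quality controls. Values are the number of isolates inhibited at each concentration, or MIC / percent susceptible. Highest concentration tested was 8 µg/ml for iclaprim and trimethoprim-sulfamethoxazole, and 64 µg/ml for trimethoprim.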

[2] = tested on: Enterococcus faecalis; assay: Antibacterial activity against Enterococcus faecalis assessed as inhibition of bacterial growth at 0.06 ug/ml by CLSI broth microdilution method; method in brief: as §1
[3] = tested on: Enterococcus faecalis; assay: (§2) Antibacterial activity against Enterococcus faecalis assessed as inhibition of bacterial growth at […] by CLSI broth microdilution method
[4] = tested on: Enterococcus faecalis; assay: as §2; remark: listed apart in the source
[5] = tested on: Enterococcus faecalis; assay: Antibacterial activity against Enterococcus faecalis assessed as inhibition of bacterial growth at 0.5 ug/ml by CLSI broth microdilution method; method in brief: as §1
[6] = tested on: Enterococcus faecalis; assay: Antibacterial activity against Enterococcus faecalis assessed as inhibition of bacterial growth at 1 ug/ml by CLSI broth microdilution method; method in brief: as §1
[7] = tested on: Enterococcus faecalis; assay: Antibacterial activity against Enterococcus faecalis assessed as inhibition of bacterial growth at 2 ug/ml by CLSI broth microdilution method; method in brief: as §1
[8] = tested on: Enterococcus faecalis; assay: Antibacterial activity against Enterococcus faecalis assessed as inhibition of bacterial growth at 4 ug/ml by CLSI broth microdilution method; method in brief: as §1
[9] = tested on: Enterococcus faecalis; assay: Antibacterial activity against Enterococcus faecalis assessed as inhibition of bacterial growth at >8 ug/ml by CLSI broth microdilution method; method in brief: as §1
[10] = tested on: Enterococcus faecium; assay: Antibacterial activity against Enterococcus faecium assessed as inhibition of bacterial growth at 0.03 ug/ml by CLSI broth microdilution method; method in brief: as §1
[11] = tested on: Enterococcus faecium; assay: Antibacterial activity against Enterococcus faecium assessed as inhibition of bacterial growth at 0.06 ug/ml by CLSI broth microdilution method; method in brief: as §1
[12] = tested on: Enterococcus faecium; assay: (§3) Antibacterial activity against Enterococcus faecium assessed as inhibition of bacterial growth at […] by CLSI broth microdilution method
[13] = tested on: Enterococcus faecium; assay: as §3; remark: listed apart in the source
[14] = tested on: Enterococcus faecium; assay: Antibacterial activity against Enterococcus faecium assessed as inhibition of bacterial growth at 0.5 ug/ml by CLSI broth microdilution method
[15] = tested on: Enterococcus faecium; assay: Antibacterial activity against Enterococcus faecium assessed as inhibition of bacterial growth at 2 ug/ml by CLSI broth microdilution method
[16] = tested on: Staphylococcus aureus; assay: Antibacterial activity against Methicillin-sensitive Staphylococcus aureus by CLSI broth microdilution method
[17] = tested on: Streptococcus sp. 'group B'; assay: Antibacterial activity against Beta-hemolytic Streptococcus group B by CLSI broth microdilution method; method in brief: as §1
[18] = tested on: Enterococcus faecalis; assay: Antibacterial activity against Enterococcus faecalis by CLSI broth microdilution method
[19] = tested on: Enterococcus faecium; assay: Antibacterial activity against Enterococcus faecium by CLSI broth microdilution method
[20] = tested on: Staphylococcus aureus; assay: (§4) Antibacterial activity against Methicillin-sensitive Staphylococcus aureus assessed as inhibition of bacterial growth at […] by CLSI broth microdilution method; set-up: Activity: scale not given: the % may be the effect or the level left
[21] = tested on: Staphylococcus aureus; assay: as §4; set-up: Activity: scale not given: the % may be the effect or the level left; remark: listed apart in the source
[22] = tested on: Staphylococcus aureus; assay: Antibacterial activity against Methicillin-sensitive Staphylococcus aureus assessed as inhibition of bacterial growth at 0.5 ug/ml by CLSI broth microdilution method
[23] = tested on: Staphylococcus aureus; assay: Antibacterial activity against Methicillin-sensitive Staphylococcus aureus assessed as inhibition of bacterial growth at 1 ug/ml by CLSI broth microdilution method
[24] = tested on: Staphylococcus aureus; assay: Antibacterial activity against Methicillin-sensitive Staphylococcus aureus assessed as inhibition of bacterial growth at 2 ug/ml by CLSI broth microdilution method
[25] = tested on: Staphylococcus aureus; assay: Antibacterial activity against Methicillin-sensitive Staphylococcus aureus assessed as inhibition of bacterial growth at 8 ug/ml by CLSI broth microdilution method
Method in brief: (§5)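 Recent clinical isolates from skin/soft tissue, bloodstream and respiratory specimens. Tested by broth microdilution per CLSI M7-A7 and M100-S18, with the appropriate quality controls. The thymidine content of the test medium was assessed to rule out artifactual inhibition.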

[26] = tested on: Staphylococcus aureus; assay: Antibacterial activity against Methicillin-resistant Staphylococcus aureus assessed as inhibition of bacterial growth at 0.06 ug/ml by CLSI broth microdilution method; method in brief: as §5
[27] = tested on: Staphylococcus aureus; assay: Antibacterial activity against Methicillin-resistant Staphylococcus aureus assessed as inhibition of bacterial growth at […] by CLSI broth microdilution method; also: tested at 0.25 µg/mL
[28] = tested on: Staphylococcus aureus; assay: Antibacterial activity against Methicillin-resistant Staphylococcus aureus assessed as inhibition of bacterial growth at 1 ug/ml by CLSI broth microdilution method; method in brief: as §5
[29] = tested on: Staphylococcus aureus; assay: Antibacterial activity against Methicillin-resistant Staphylococcus aureus assessed as inhibition of bacterial growth at 2 ug/ml by CLSI broth microdilution method; method in brief: as §5
[30] = tested on: Staphylococcus aureus; assay: Antibacterial activity against Methicillin-resistant Staphylococcus aureus assessed as inhibition of bacterial growth at 8 ug/ml by CLSI broth microdilution method; method in brief: as §5
[31] = tested on: Streptococcus sp. 'group A'; assay: Antibacterial activity against Beta-hemolytic Streptococcus group A assessed as inhibition of bacterial growth at 0.03 ug/ml by CLSI broth microdilution method; method in brief: as §1
[32] = tested on: Streptococcus sp. 'group A'; assay: Antibacterial activity against Beta-hemolytic Streptococcus group A assessed as inhibition of bacterial growth at 0.06 ug/ml by CLSI broth microdilution method; method in brief: as §1
[33] = tested on: Streptococcus sp. 'group A'; assay: Antibacterial activity against Beta-hemolytic Streptococcus group A assessed as inhibition of bacterial growth at […] by CLSI broth microdilution method
[34] = tested on: Streptococcus sp. 'group A'; assay: Antibacterial activity against Beta-hemolytic Streptococcus group A assessed as inhibition of bacterial growth at 0.5 ug/ml by CLSI broth microdilution method; method in brief: as §1
[35] = tested on: Streptococcus sp. 'group A'; assay: Antibacterial activity against Beta-hemolytic Streptococcus group A assessed as inhibition of bacterial growth at 1 ug/ml by CLSI broth microdilution method; method in brief: as §1
[36] = tested on: Streptococcus sp. 'group A'; assay: Antibacterial activity against Beta-hemolytic Streptococcus group A assessed as inhibition of bacterial growth at 2 ug/ml by CLSI broth microdilution method; method in brief: as §1
[37] = tested on: Streptococcus sp. 'group A'; assay: Antibacterial activity against Beta-hemolytic Streptococcus group A assessed as inhibition of bacterial growth at 4 ug/ml by CLSI broth microdilution method; method in brief: as §1
[38] = tested on: Streptococcus sp. 'group A'; assay: Antibacterial activity against Beta-hemolytic Streptococcus group A assessed as inhibition of bacterial growth at 8 ug/ml by CLSI broth microdilution method; method in brief: as §1
[39] = tested on: Streptococcus sp. 'group B'; assay: Antibacterial activity against Beta-hemolytic Streptococcus group B assessed as inhibition of bacterial growth at 0.03 ug/ml by CLSI broth microdilution method; method in brief: as §1
[40] = tested on: Streptococcus sp. 'group B'; assay: Antibacterial activity against Beta-hemolytic Streptococcus group B assessed as inhibition of bacterial growth at 0.06 ug/ml by CLSI broth microdilution method; method in brief: as §1
[41] = tested on: Streptococcus sp. 'group B'; assay: (§6) Antibacterial activity against Beta-hemolytic Streptococcus group B assessed as inhibition of bacterial growth at […] by CLSI broth microdilution method
[42] = tested on: Streptococcus sp. 'group B'; assay: as §6; remark: listed apart in the source
[43] = tested on: Streptococcus sp. 'group B'; assay: Antibacterial activity against Beta-hemolytic Streptococcus group B assessed as inhibition of bacterial growth at 2 ug/ml by CLSI broth microdilution method; method in brief: as §1
[44] = tested on: Streptococcus sp. 'group B'; assay: Antibacterial activity against Beta-hemolytic Streptococcus group B assessed as inhibition of bacterial growth at 4 ug/ml by CLSI broth microdilution method; method in brief: as §1

## COc1cc(Cc2cnc(N)nc2N)c2c(c1OC)OC(C1CC1)C=C2 (stereo unspecified)
[1]
  inhibition at 8 µg/mL: 100%
[2]
  inhibition at 0.06 µg/mL: 67.1%
[3]
  inhibition at […]: 69%
[4]
  inhibition at […]: 70.6%
[5]
  inhibition at 0.5 µg/mL: 70.6%
[6]
  inhibition at 1 µg/mL: 71%
[7]
  inhibition at 2 µg/mL: 71.9%
[8]
  inhibition at 4 µg/mL: 96.8%
[9]
  inhibition (INH): 100%
[10]
  inhibition at 0.03 µg/mL: 37.6%
[11]
  inhibition at 0.06 µg/mL: 37.6%
[12]
  inhibition at […]: 38%
[13]
  inhibition at […]: 38.3%
[14]
  inhibition at 0.5 µg/mL: 39.3%
[15]
  inhibition at 2 µg/mL: 58.1%
[16]
  MIC50: 0.06 µg/mL (≈ 0.169 µM)
  MIC90: 0.12 µg/mL (≈ 0.339 µM)
[17]
  MIC50: 0.12 µg/mL (≈ 0.339 µM)
  MIC90: 0.25 µg/mL (≈ 0.705 µM)
[18]
  MIC50: 0.015 µg/mL (≈ 0.0423 µM)
  MIC90: 4 µg/mL (≈ 11.3 µM)
[19]
  MIC50: 2 µg/mL (≈ 5.64 µM)
  MIC90: > 8 µg/mL
[20]; Staphylococcus aureus
  inhibition at […]: 95.6%
[21]; Staphylococcus aureus
  inhibition at […]: 98.5%
[22]
  inhibition at 0.5 µg/mL: 98.6%
[23]
  inhibition at 1 µg/mL: 98.7%
[24]
  inhibition at 2 µg/mL: 98.7%
[25]
  inhibition at 8 µg/mL: 100%
[26]
  inhibition at 0.06 µg/mL: 69.6%
[27]
  inhibition at […]: 92.3%
[28]
  inhibition at 1 µg/mL: 93.8%
[29]
  inhibition at 2 µg/mL: 94.6%
[30]
  inhibition at 8 µg/mL: 100%
[31]
  inhibition at 0.03 µg/mL: 94.9%
[32]
  inhibition at 0.06 µg/mL: 99.3%
[33]
  inhibition at […]: 100%
[34]
  inhibition at 0.5 µg/mL: 100%
[35]
  inhibition at 1 µg/mL: 100%
[36]
  inhibition at 2 µg/mL: 100%
[37]
  inhibition at 4 µg/mL: 100%
[38]
  inhibition at 8 µg/mL: 100%
[39]
  inhibition at 0.03 µg/mL: 0.5%
[40]
  inhibition at 0.06 µg/mL: 5.4%
[41]
  inhibition at […]: 55.4%
[42]
  inhibition at […]: 91.2%
[43]
  inhibition at 2 µg/mL: 100%
[44]
  inhibition at 4 µg/mL: 100%

## COc1cc(Cc2cnc(N)nc2N)cc(OC)c1OC [TRIMETHOPRIM]
[1]
  inhibition at 8 µg/mL: 100%
[2]
  inhibition at 0.06 µg/mL: 4.2%
[3]
  inhibition at […]: 29.7%
[4]
  inhibition at […]: 56.5%
[5]
  inhibition at 0.5 µg/mL: 62.9%
[6]
  inhibition at 1 µg/mL: 64.5%
[7]
  inhibition at 2 µg/mL: 67.7%
[8]
  inhibition at 4 µg/mL: 70%
[9]
  inhibition (INH): 100%
[10]
  inhibition at 0.03 µg/mL: 13.9%
[11]
  inhibition at 0.06 µg/mL: 30.4%
[12]
  inhibition at […]: 36%
[13]
  inhibition at […]: 37.3%
[14]
  inhibition at 0.5 µg/mL: 37.6%
[15]
  inhibition at 2 µg/mL: 38.3%
[16]
  MIC50: 1 µg/mL (≈ 3.44 µM)
  MIC90: 1 µg/mL (≈ 3.44 µM)
[17]
  MIC50: 1 µg/mL (≈ 3.44 µM)
  MIC90: 4 µg/mL (≈ 13.8 µM)
[18]
  MIC50: 0.25 µg/mL (≈ 0.861 µM)
  MIC90: > 64 µg/mL
[19]
  MIC50: 32 µg/mL (≈ 110 µM)
  MIC90: > 64 µg/mL
[20]
  Activity: 0.3%
[21]
  Activity: 2.4%
[22]
  inhibition at 0.5 µg/mL: 34.3%
[23]
  inhibition at 1 µg/mL: 90.2%
[24]
  inhibition at 2 µg/mL: 97.8%
[25]
  inhibition at 8 µg/mL: 98.7%
[26]
  inhibition at 0.06 µg/mL: < 0.1%
[27]
  inhibition at […]: 5.7%
[28]
  inhibition at 1 µg/mL: 88.5%
[29]
  inhibition at 2 µg/mL: 92.1%
[30]
  inhibition at 8 µg/mL: 92.9%
[31]
  inhibition at 0.03 µg/mL: 0.8%
[32]
  inhibition at 0.06 µg/mL: 8.6%
[33]
  inhibition at […]: 45.9%
[34]
  inhibition at 0.5 µg/mL: 98.5%
[35]
  inhibition at 1 µg/mL: 99.5%
[36]
  inhibition at 2 µg/mL: 100%
[37]
  inhibition at 4 µg/mL: 100%
[38]
  inhibition at 8 µg/mL: 100%
[39]
  inhibition at 0.03 µg/mL: 0%
[40]
  inhibition at 0.06 µg/mL: 0%
[41]
  inhibition at […]: 0%
[42]
  inhibition at […]: 0.5%
[43]
  inhibition at 2 µg/mL: 89.2%
[44]
  inhibition at 4 µg/mL: 99.5%
